ChEMBL document CHEMBL4196059, “Design, synthesis, and biological evaluation of stable β6.3-Helices: Discovery of non-hemolytic antibacterial peptides” (Eur J Med Chem, 2018)
Calls of active or inactive are those of the source. No cut-off for these calls is given here.

Columns and labels:
[1] = Hemolytic activity against human RBC at 50 uM after 1 hr by Drabkin's assay relative to control; assay type: ADME, cell-based, Erythrocyte; details: human red blood cells (erythrocytes), read-out: Activity
[2] = Hemolytic activity against human RBC at 25 uM after 1 hr by Drabkin's assay relative to control; assay type: ADME, cell-based, Erythrocyte; details: human red blood cells (erythrocytes), read-out: Activity
[3] = Hemolytic activity against human RBC at 12.5 uM after 1 hr by Drabkin's assay relative to control; assay type: ADME, cell-based, Erythrocyte; details: human red blood cells (erythrocytes), read-out: Activity
[4] = Hemolytic activity against human RBC at 6.25 uM after 1 hr by Drabkin's assay relative to control; assay type: ADME, cell-based, Erythrocyte; details: human red blood cells (erythrocytes), read-out: Activity
[5] = Hemolytic activity against human RBC at 3.125 uM after 1 hr by Drabkin's assay relative to control; assay type: ADME, cell-based, Erythrocyte; details: human red blood cells (erythrocytes), read-out: Activity
[6] = Hemolytic activity against human RBC at 1.56 uM after 1 hr by Drabkin's assay relative to control; assay type: ADME, cell-based, Erythrocyte; details: human red blood cells (erythrocytes), read-out: Activity
[7] = Hemolytic activity against human RBC at 0.78 uM after 1 hr by Drabkin's assay relative to control; assay type: ADME, cell-based, Erythrocyte; details: human red blood cells (erythrocytes), read-out: Activity
[8] = Hemolytic activity against human RBC at 0.39 uM after 1 hr by Drabkin's assay relative to control; assay type: ADME, cell-based, Erythrocyte; details: human red blood cells (erythrocytes), read-out: Activity
Erythrocyte = assay: Hemolytic activity against human RBC after 1 hr by Drabkin's assay; assay type: ADME, cell-based
Lipid bilayer [9] = assay: Binding affinity to POPC vesicles by surface plasmon resonance spectroscopy
Summary of the method: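 SPR on a dextran chip carrying immobilized POPC liposomes, with running buffer of 10 mM HEPES and 100 mM KCl at pH 7.4. Peptides in PBS were flowed at 25 μL/min at 10–1000 μM, with reference-subtracted response units. KD and Rmax were fitted from maximum response versus concentration. Regeneration used 20 mM CHAPS followed by fresh liposomes.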

Staphylococcus aureus [10] = assay: Growth inhibition of methicillin-resistant Staphylococcus aureus ATCC 43300 at 32 ug/ml after 18 hrs; assay type: functional; details: ATCC 43300, 18 h, read-out: GI
Summary of the method: (§1)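 Mid-log cultures in cation-adjusted Mueller Hinton broth were added at 5×10^5 CFU/mL to wells at a final compound concentration of 32 μg/mL. Plates stood at 37 °C for 18 h. Growth was read by OD600, and % inhibition was computed against media-only and untreated-bacteria controls.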

Escherichia coli [11] = assay: Growth inhibition of Escherichia coli ATCC 25922 at 32 ug/ml after 18 hrs; assay type: functional; details: ATCC 25922, 18 h, read-out: GI
Summary of the method: (§2)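 Mid-log cultures were prepared as above and seeded at 5×10^5 CFU/mL with compound at a final 32 μg/mL, then held static at 37 °C for 18 h. Growth was read as OD600. Percent inhibition was calculated against media-only and bacteria-only controls on the same plate.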

Klebsiella pneumoniae [12] = assay: Growth inhibition of multidrug-resistant Klebsiella pneumoniae ATCC 700603 at 32 ug/ml after 18 hrs; assay type: functional; details: ATCC 700603, 18 h, read-out: GI; summary of the method: as §1
Pseudomonas aeruginosa = assay: Growth inhibition of Pseudomonas aeruginosa ATCC 27853 at 32 ug/ml after 18 hrs; assay type: functional; details: ATCC 27853, 18 h, read-out: GI; summary of the method: as §2
Acinetobacter baumannii [13] = assay: Growth inhibition of Acinetobacter baumannii ATCC 19606 at 32 ug/ml after 18 hrs; assay type: functional; details: ATCC 19606 = CIP 70.34 = JCM 6841, 18 h, read-out: GI; summary of the method: as §2
Cryptococcus neoformans = assay: Growth inhibition of Cryptococcus neoformans H99 ATCC 208821 at 32 ug/ml after 24 hrs by resazurin dye-based microspectrophotometric assay; assay type: functional; details: var. grubii H99 ATCC 208821, 24 h, read-out: GI
Summary of the method: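 Yeasts were grown 3 days on YPD agar at 30 °C, suspended from five colonies and diluted in YNB broth to a final 2.5×10^3 CFU/mL. Compound at a final 32 μg/mL; incubated 24 h at 35 °C without shaking. C. albicans was read at OD530. C. neoformans was read as OD600–570 after resazurin (0.001% final) and a further 2 h at 35 °C. Fluconazole was the standard.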

[14] = Induction of pore formation in DOPC vesicles at 20 uM after 3 hrs by carboxyfluorescein dye leakage assay; details: in the assay text read “after 3 mins” for “after 3 hrs”
Summary of the method: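 POPC or DOPC liposomes were hydrated in 10 mM HEPES, 100 mM KCl, pH 7.4, containing 50 mM carboxyfluorescein. Size was checked by dynamic light scattering, and vesicles were used at 2.2×10^10 per mL. Peptide at 20 μM was equilibrated with vesicles for 3 min, and dye leakage was measured.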

Candida albicans = assay: Growth inhibition of Candida albicans ATCC 90028 at 32 ug/ml after 24 hrs by OD530 light-scattering microspectrophotometric method; details: ATCC 90028, 24 h, read-out: GI
Escherichia coli [15] = assay: Antibacterial activity against Escherichia coli ATCC 25922 after 18 hrs by non-binding surface 96-well plate-based method; assay type: functional
Summary of the method: (§3)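 Cultured in cation-adjusted Mueller Hinton broth at 37 °C for 12 h, diluted 40-fold and grown 1.5–3 h to mid-log. Seeded at 5×10^5 CFU/mL over a 12-point dose response in non-binding surface and polystyrene 96-well plates, duplicates (n=2). Incubated static at 37 °C for 18 h. MIC read from OD600 light scattering; colistin and vancomycin as standards.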

Escherichia coli [16] = assay: Antibacterial activity against Escherichia coli ATCC 25922 after 18 hrs by polystyrene 96-well plate-based method; assay type: functional
Summary of the method: (§4)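 Strains grown in cation-adjusted Mueller Hinton broth at 37 °C for 12 h, diluted 40-fold and regrown 1.5–3 h to mid-log. Inoculum was 5×10^5 CFU/mL in 12-point dose response, in non-binding surface or polystyrene plates, in duplicate. Plates stood at 37 °C for 18 h. MIC was read by OD600.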

Klebsiella pneumoniae [17] = assay: Antibacterial activity against multidrug-resistant Klebsiella pneumoniae ATCC 700603 after 18 hrs by non-binding surface 96-well plate-based method; assay type: functional; summary of the method: as §4
Klebsiella pneumoniae [18] = assay: Antibacterial activity against multidrug-resistant Klebsiella pneumoniae ATCC 700603 after 18 hrs by polystyrene 96-well plate-based method; assay type: functional; summary of the method: as §4
Acinetobacter baumannii [19] = assay: Antibacterial activity against Acinetobacter baumannii ATCC 19606 after 18 hrs by non-binding surface 96-well plate-based method; assay type: functional; summary of the method: as §4
Acinetobacter baumannii [20] = assay: Antibacterial activity against Acinetobacter baumannii ATCC 19606 after 18 hrs by polystyrene 96-well plate-based method; assay type: functional; summary of the method: as §3
Staphylococcus aureus [21] = assay: Antibacterial activity against methicillin-resistant Staphylococcus aureus ATCC 43300 after 18 hrs by non-binding surface 96-well plate-based method; assay type: functional; summary of the method: as §4
Staphylococcus aureus [22] = assay: Antibacterial activity against methicillin-resistant Staphylococcus aureus ATCC 43300 after 18 hrs by polystyrene 96-well plate-based method; assay type: functional; summary of the method: as §4
[23] = Induction of pore formation in DOPC vesicles at 20 uM after 3 mins by carboxyfluorescein dye leakage assay
Lipid bilayer [24] = assay: Induction of pore formation in POPC vesicles at 20 to 100 uM after 3 mins by carboxyfluorescein dye leakage assay
[25] = ATCC 19606 = CIP 70.34 = JCM 6841
[26] = ATCC 19606 = CIP 70.34 = JCM 6841, 18 h

| Compound | hemolysis at 1 h, 50 µM [1] [%] | hemolysis at 1 h, 25 µM [2] [%] | hemolysis at 1 h, 12.5 µM [3] [%] | hemolysis at 1 h, 6.25 µM [4] [%] | hemolysis at 1 h, 3.125 µM [5] [%] | hemolysis at 1 h, 1.56 µM [6] [%] | hemolysis at 1 h, 0.78 µM [7] [%] | hemolysis at 1 h, 0.39 µM [8] [%] | Activity (Erythrocyte) | Kd (Lipid bilayer [9]) [µM] | Rmax (Lipid bilayer [9]) | inhibition of growth at 32 µg/mL (Staphylococcus aureus [10]) [%] | inhibition of growth at 32 µg/mL (Escherichia coli [11]) [%] | inhibition of growth at 32 µg/mL (Klebsiella pneumoniae [12]) [%] | inhibition of growth at 32 µg/mL (Pseudomonas aeruginosa) [%] | inhibition of growth at 32 µg/mL (Acinetobacter baumannii [13]) [%] | inhibition of growth at 32 µg/mL (Cryptococcus neoformans) [%] | Activity [14] | inhibition of growth at 32 µg/mL (Candida albicans) [%] | also measured |
| --- | --- | --- | --- | --- | --- | --- | --- | --- | --- | --- | --- | --- | --- | --- | --- | --- | --- | --- | --- | --- |
| CC(C)(C)OC(=O)N1CCC[C@H]1C(=O)N1CCCN1C(=O)N1CCC[C@H]1C(=O)N1CCCN1C(=O)N1CCC[C@H]1C(=O)N1CCCN1C(=O)N1CCC[C@H]1C(=O)N1CCCN1C(=O)N1CCC[C@H]1C(=O)N1CCCN1C(=O)N1CCC[C@H]1C(=O)N1CCCN1C(=O)N1CCC[C@H]1C(=O)N1CCCN1C(=O)N1CCC[C@H]1C(=O)N1CCCN1C(=O)OCc1ccccc1 | -0.42 | -0.23 | -0.17 | -0.11 | 0.02 | -0.04 | 0.15 | -0.04 | Dose-dependent effect | 440 | 632 | 20.7 | 5.27 | 5.27 | -8.18 | 17.8 | -3.43 | inactive | 2.92 |  |
| COLISTIN |  |  |  |  |  |  |  |  |  |  |  |  |  |  |  |  |  |  |  | MIC (Escherichia coli [15]): 0.016 µg/mL; MIC (Escherichia coli [16]): 0.125 µg/mL; MIC (Klebsiella pneumoniae [17]): 0.06 µg/mL; MIC (Klebsiella pneumoniae [18]): 0.25 µg/mL; MIC (Acinetobacter baumannii [19]; [25]): 0.06 to 0.125 µg/mL; MIC (Acinetobacter baumannii [20]; [25]): 1 µg/mL; MIC (Staphylococcus aureus [21]): > 32 µg/mL; MIC (Staphylococcus aureus [22]): > 32 µg/mL |
| CN[C@H](CC(C)C)C(=O)N[C@H]1C(=O)N[C@@H](CC(N)=O)C(=O)N[C@H]2C(=O)N[C@H]3C(=O)N[C@H](C(=O)N[C@H](C(=O)O)c4cc(O)cc(O)c4-c4cc3ccc4O)[C@H](O)c3ccc(c(Cl)c3)Oc3cc2cc(c3O[C@@H]2O[C@H](CO)[C@@H](O)[C@H](O)[C@H]2O[C@H]2C[C@](C)(N)[C@H](O)[C@H](C)O2)Oc2ccc(cc2Cl)[C@H]1O [VANCOMYCIN] |  |  |  |  |  |  |  |  |  |  |  |  |  |  |  |  |  |  |  | MIC (Escherichia coli [15]; ATCC 25922, 18 h): > 32 µg/mL; MIC (Escherichia coli [16]; ATCC 25922, 18 h): > 32 µg/mL; MIC (Klebsiella pneumoniae [17]; ATCC 700603, 18 h): > 32 µg/mL; MIC (Klebsiella pneumoniae [18]; ATCC 700603, 18 h): > 32 µg/mL; MIC (Acinetobacter baumannii [19]; [26]): > 32 µg/mL; MIC (Acinetobacter baumannii [20]; [26]): > 32 µg/mL |
| CC(C)(C)OC(=O)[C@@H]1CCCN1C(=O)N1CCCN1C(=O)[C@@H]1CCCN1C(=O)N1CCCN1C(=O)[C@@H]1CCCN1C(=O)N1CCCN1C(=O)[C@@H]1CCCN1C(=O)N1CCCN1C(=O)[C@@H]1CCCN1C(=O)N1CCCN1C(=O)[C@@H]1CCCN1C(=O)N1CCCN1C(=O)[C@@H]1CCCN1C(=O)N1CCCN1C(=O)[C@@H]1CCCN1C(=O)N1CCCN1C(=O)OCc1ccccc1 | -0.73 | -0.41 | -0.04 | -0.37 | -0.12 | -0.24 | 0.04 | 0.08 | Dose-dependent effect | 2580 | 2640 | 20.5 | -1.93 | -1.93 | -6.76 | 15.9 | -8.19 | inactive | 5.75 |  |
| O=C(NCCO)[C@@H]1CCCN1C(=O)N1CCCN1C(=O)[C@@H]1CCCN1C(=O)N1CCCN1C(=O)[C@@H]1CCCN1C(=O)N1CCCN1C(=O)[C@@H]1CCCN1C(=O)N1CCCN1C(=O)[C@@H]1CCCN1C(=O)N1CCCN1C(=O)[C@@H]1CCCN1C(=O)N1CCCN1C(=O)[C@@H]1CCCN1C(=O)N1CCCN1C(=O)[C@@H]1CCCN1C(=O)N1CCCN1C(=O)OCc1ccccc1 | -0.04 | -0.04 | -0.04 | -0.11 | 0.15 | 0.02 | 0.15 | -0.04 | Dose-dependent effect | 373 | 601 | 11.8 | 11.3 | 11.3 | -2.74 | 36.2 | -4.06 |  | 4.99 | Activity [23]: 13%; Activity (Lipid bilayer [24]): inactive |
